Screening data as filed in PubChem.
JMJD2C inh: blocks human GASC-1 demethylase activity. Q9H3R0. GST-JMJD2C(1-420) H3K9me3 demethylation, DELFIA europium. inhibition, % at 2.35 µM. 0.069% of 330,000 active. AID 2099;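 active = more than half of a compound's replicate wells show inhibition beyond 50%, single wells judged on their own value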;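 note: signal counts dimethyl H3K9 product captured on neutravidin plate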
PRMT1 inh: blocks human protein arginine methyltransferase 1. Q99873. recombinant PRMT1, activity-based probe fluorescence polarization. inhibition, % at 2.79 µM. 1.3% of 370,000 active;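 active = inhibition above about 21% made by adding two undisclosed values, limit read from the data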
mABHD4 FP: ABHD4 (mouse) inhibition, primary FP screen; Q8VD66; purified mABHD4, FP-Rh probe fluorescence polarization; inhibition, % at 8.92 µM; 0.54% of 370,000 active; AID 720543;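 active = inhibition exceeding the mean over every tested compound plus 3 SD, cut at about 30% in these data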
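Test system: mABHD4 protein | Buffer or medium: HEPES pH 7.0 buffer, 150 mM NaCl, 0.01% Pluronic F-127 | Probe or stimulus: FP-Rh fluorescent activity-based probe, added after compound pre-incubation | Timing: Pre-incubation 45 min, probe exposure 60 min, at 25 °C | Technique: Fluorescence polarization, excitation 525 nm, emission 598 nm, BODIPY TMR filters | Repeats: Single well per compound (singlicate)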
SIAE primary: human SIAE inhibition, primary screen. inhibition, % at 9.66 µM. Q9HAT2. SIAE FP-Rh probe binding, fluorescence polarization. AID 1053197. 0.69% of 370,000 active;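 active = inhibition above a cutoff: mean of compounds within the control limits plus 3 SD of those, cut at about 17% in these data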
Target sequence (Q9HAT2 whole entry, looked up): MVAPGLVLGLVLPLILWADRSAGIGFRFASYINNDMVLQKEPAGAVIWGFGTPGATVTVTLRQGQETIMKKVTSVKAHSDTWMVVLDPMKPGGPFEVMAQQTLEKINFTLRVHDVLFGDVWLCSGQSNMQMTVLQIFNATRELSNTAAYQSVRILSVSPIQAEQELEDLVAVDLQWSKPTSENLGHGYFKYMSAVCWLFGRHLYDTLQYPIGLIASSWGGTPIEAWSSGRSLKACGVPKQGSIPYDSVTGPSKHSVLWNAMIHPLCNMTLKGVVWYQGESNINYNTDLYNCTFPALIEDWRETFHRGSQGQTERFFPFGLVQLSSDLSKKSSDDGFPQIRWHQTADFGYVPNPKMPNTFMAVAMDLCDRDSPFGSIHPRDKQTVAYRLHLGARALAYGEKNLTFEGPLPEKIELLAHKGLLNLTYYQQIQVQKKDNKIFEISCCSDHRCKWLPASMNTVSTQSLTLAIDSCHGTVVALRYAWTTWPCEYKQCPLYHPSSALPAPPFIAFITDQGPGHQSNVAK
HTRA1 inh: HTRA1 (human) protease inhibition; Q92743; recombinant HTRA1, FP-rhodamine activity-based probe, fluorescence polarization; inhibition, % at 5.96 µM; 0.5% of 340,000 active; AID 504803; in the data active = inhibition above about 36%
PRMT1 confirm: confirmation of human PRMT1 inhibitors. shares compounds with PRMT1 inh. recombinant His-PRMT1, activity-based probe fluorescence polarization. inhibition, % at 2.79 µM. 42% of 3,300 active. AID 687036;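 active = mean inhibition across replicates above the hit cutoff derived for the earlier primary screen, cut at about 22% in these data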
Each line names hits and unclear results; the compound was inactive in the other large screens (follow-up assays come after a bar, where shown). This is a sample that favours compounds with a hit; in the whole collection about 2.4% have one here.

Cc1cccc(NC(=O)C2C3C=CC(O3)C2C(=O)O)c1 (stereo not drawn)	none (no result: PRMT1 inh, mABHD4 FP, SIAE primary, HTRA1 inh)
CCOC(=O)C1(c2ccccc2)SC(C(=O)OCC)(c2ccccc2)S1 (stereo not drawn)	PRMT1 inh 71 (no result: JMJD2C inh) | PRMT1 confirm 59
CSc1cnn(-c2ccccc2)c(=O)c1SC	none
CC1(C)Cc2c(C#N)c(N3CCCC3)nc(-c3ccco3)c2CO1	PRMT1 inh 27 | PRMT1 confirm 26
CCOc1ccc(C(=O)NN2C(=O)C3C4C=CC(O4)C3C2=O)cc1 (stereo not drawn)	PRMT1 inh 53 | PRMT1 confirm inactive
Cc1nnc(C)n1N=Cc1ccc(O)cc1O	none (no result: JMJD2C inh, HTRA1 inh)
CC(C)Oc1ccc(Br)cc1/C=N\NC(N)=S	PRMT1 inh 38.9 | PRMT1 confirm inactive
O=C(CCN1C(=O)/C(=C/c2ccco2)SC1=S)Nc1ccc(O)cc1C(=O)O	PRMT1 inh 68.3 | PRMT1 confirm 37.6
COC(=O)/C(=C/Nc1ccccc1)[N+](=O)[O-]	none
Nc1cc(=O)[nH]c(SCC(=O)Nc2cccc([N+](=O)[O-])c2)n1	none
O=C(CSc1nnc2ccccn12)NC(=O)NC1CCCC1	none
Cc1cc2c(c(=O)o1)[C@@]1(C(=O)Nc3ccccc31)C1=C(CCCC1=O)O2	none (no result: JMJD2C inh, HTRA1 inh)
CCN=C1SC(CC(=O)NCCc2ccc(OC)c(OC)c2)C(=O)N1CC (stereo not drawn)	PRMT1 inh 32 | PRMT1 confirm inactive
CC(C)c1ccc(NC(=O)C2Cc3c(-c4ccco4)ccnc3O2)cc1 (stereo not drawn)	none (no result: JMJD2C inh, HTRA1 inh)
Cc1ccc(C2/C(=C(/O)c3ccc(Br)cc3)C(=O)C(=O)N2Cc2ccco2)o1 (stereo not drawn)	PRMT1 inh 35 | PRMT1 confirm inactive
Cc1ccc(S(=O)(=O)NN=CC=CC=NNS(=O)(=O)c2ccc(C)cc2)cc1	PRMT1 inh 39 (no result: JMJD2C inh) | PRMT1 confirm 44
C[C@@H](NS(=O)(=O)c1cc(Cl)ccc1F)[C@H](O)c1ccccc1	none (no result: JMJD2C inh)
COc1ccc(C[N+]2=C(N)NC3=C(C)Cn4c(=O)n(-c5ccccc5)c(=O)n4C3C2)c(OC)c1 (stereo not drawn)	none (no result: JMJD2C inh, HTRA1 inh)
Cc1cc(C(=O)NN=Cc2ccccc2C(=O)O)n[nH]1	none (no result: JMJD2C inh, HTRA1 inh)
COc1ccc2nc(-c3ccc(CN4CCC5(CC4)CNc4ccccc45)cc3)c(-c3ccccc3)nc2c1	none (no result: JMJD2C inh, HTRA1 inh)
COC(=O)c1ccccc1NC(=O)c1nc(S(=O)(=O)Cc2ccccc2)ncc1Cl	none
CCOc1ccc(N2C(=O)CC(NC3CCN(C(=O)c4ccc(F)cc4)CC3)C2=O)cc1 (stereo not drawn)	PRMT1 inh 53 | PRMT1 confirm inactive
COc1ccc(C(=O)NCC2CCN(C(=O)C(=O)c3cccs3)CC2)cc1	none (no result: JMJD2C inh, HTRA1 inh)
CCCCCN1CCCCC(NC(=O)c2ccc(C)cc2)C1=O (stereo not drawn)	none (no result: JMJD2C inh, HTRA1 inh)
Cc1c(Cl)cccc1NC(CC(=O)c1ccccc1)C(=O)O (stereo not drawn)	PRMT1 inh 35 | PRMT1 confirm inactive
O=c1oc2cc([N+](=O)[O-])ccc2nc1/C=C(O)/C=C/c1ccccc1	none (no result: PRMT1 inh, mABHD4 FP, SIAE primary, HTRA1 inh)
C#CCNC(=O)C[C@H]1C[C@@]2(C(=O)OC)C(=C[C@H](COCc3ccccc3)O[C@@H]2C)N(Cc2ccccc2)C1=O	none (no result: JMJD2C inh, HTRA1 inh)
CC(=O)Nc1ccc(SCC(=O)N(CCC#N)c2ccc(C)cc2)cc1	PRMT1 inh 39.1 | PRMT1 confirm inactive
COc1ccc(N2C(=O)CC(NCCNc3ccc([N+](=O)[O-])cn3)C2=O)cc1 (stereo not drawn)	PRMT1 inh 36 | PRMT1 confirm inactive
Cc1ccn2c(NC3CCCC3)c(-c3ccccn3)nc2c1	none
CCCN1CCS(=O)(=O)N(Cc2cn(Cc3ccc(OC)cc3)nn2)C(C(=O)OC)C1 (stereo not drawn)	none (no result: JMJD2C inh, HTRA1 inh)
O=C(O)/C(=C\c1ccco1)NC(=O)c1cccc2ccccc12	PRMT1 inh 33 | PRMT1 confirm inactive
c1cc2c(cc1-c1csc(NNC3=NCCCCC3)n1)OCCO2	PRMT1 inh 75 (no result: HTRA1 inh) | PRMT1 confirm 24
CC(=Nc1cccc(C)c1)c1sc2ccccc2c1O	PRMT1 inh 26 | PRMT1 confirm inactive
N#Cc1ccc(Oc2cccc3cccnc23)c([N+](=O)[O-])c1	PRMT1 inh 27 | PRMT1 confirm inactive
